Source: ChEMBL document CHEMBL1926572, “Synthesis and evaluation of the substrate activity of C-6 substituted purine ribosides with E. coli purine nucleoside phosphorylase: palladium mediated cross-coupling of organozinc halides with 6-chloropurine nucleosides” (Eur J Med Chem, 2012)
Activity calls are given as the source filed them. The calls are words filed in the database; no cut-off is given here.

Experiments:
Escherichia coli = test: Activity of Escherichia coli PNP assessed per mg of protein at 100 uM by UV spectrometric analysis
Method in brief: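 Samples taken at several times; substrate and product resolved by C-18 HPLC (5–50% acetonitrile gradient, NH₄H₂PO₄ pH 4.5) with UV detection. Rate in nmoles/mg/h; mean of at least 2 measurements.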

CCRF-CEM = test: Cytotoxicity against human CCRF-CEM cells after 72 hrs by coulter counting; type: functional, cell-based
CAKI-1 = test: Cytotoxicity against human Caki1 cells assessed as cell viability after 72 hrs by sulforhodamine B assay; type: functional, cell-based; settings: CAKI-1, 72 h
Method in brief: (§1)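 Cells plated and kept at 37 °C with a range of compound concentrations for 72 h of continuous exposure; viability by sulforhodamine B staining, absorbance at 570 nm; concentration inhibiting growth by 50% determined from a single experiment.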

DLD-1 = test: Cytotoxicity against human DLD1 cells assessed as cell viability after 72 hrs by sulforhodamine B assay; type: functional, cell-based; settings: DLD-1, 72 h; method in brief: as §1
NCI-H23 [1] = test: Cytotoxicity against human NCI-H23 cells assessed as cell viability after 72 hrs by sulforhodamine B assay; type: functional, cell-based; settings: NCI-H23, 72 h; method in brief: as §1
PC-3 = test: Cytotoxicity against human PC3 cells assessed as cell viability after 72 hrs by sulforhodamine B assay; type: functional, cell-based; settings: PC-3, 72 h; method in brief: as §1
NCI-H23 [2] = test: Antitumor activity against human NCI-H23 cells xenografted in nude mouse assessed as tumor growth inhibition at maximum tolerated dose, ip qd for 9 consecutive days; type: functional, organism-based
Method in brief: (§2)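 NCI-H23 tumors grown on the flanks of nude mice; once tumors were about 200 mg, animals received 33, 50 or 75 mg/kg ip daily for 9 consecutive days; tumor growth and body weight followed.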

NCI-H23 [3] = test: Antitumor activity against human NCI-H23 cells xenografted in nude mouse assessed as tumor growth inhibition at 33 to 75 mg/kg, ip qd for 9 consecutive days; type: functional, organism-based; method in brief: as §2
ZR-75-1 = test: Cytotoxicity against human ZR-75-1 cells assessed as cell viability after 72 hrs by sulforhodamine B assay; type: functional, cell-based; settings: ZR-75-1, 72 h; method in brief: as §1
Mus musculus [4] = test: Toxicity in nude mouse xenografted with human NCI-H23 cells assessed as mortality at 75 mg/kg, ip qd for 9 consecutive days; type: organism-based; design: dose 75 mg/kg, route intraperitoneal; settings: in vivo
Method in brief: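 NCI-H23 tumours grown subcutaneously on the flanks of nude mice. Dosing began once tumours reached about 200 mg: 33, 50 or 75 mg/kg given ip once daily for 9 consecutive days. Tumour growth, deaths and body-weight loss were recorded.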

SNB-7 = test: Cytotoxicity against human SNB7 cells assessed as cell viability after 72 hrs by sulforhodamine B assay; type: functional, cell-based; settings: SNB-7, 72 h; method in brief: as §1
LOX IMVI = test: Cytotoxicity against human LOXIMVI cells assessed as cell viability after 72 hrs by sulforhodamine B assay; type: functional, cell-based; method in brief: as §1
Mus musculus [5] = test: Toxicity in nude mouse xenografted with human NCI-H23 cells assessed as decrease in body weight at 75 mg/kg, ip qd for 9 consecutive days; type: organism-based; design: dose 75 mg/kg, route intraperitoneal; scale not given: the % may be the effect or the level left; settings: in vivo; method in brief: as §2

`CC(C)Cc1ncnc2c1ncn2[C@@H]1O[C@H](CO)[C@@H](O)[C@H]1O` was tested, and the Activity (Escherichia coli) was 79000 nmol/h and the IC50 (CCRF-CEM) was > 130 µM.
`Cc1ncnc2c1ncn2[C@H]1C[C@H](O)[C@@H](CO)O1` gave an Activity (Escherichia coli) of 461000 nmol/h.
For `OC[C@H]1O[C@@H](n2cnc3c(C4CC4)ncnc32)[C@H](O)[C@@H]1O`, the IC50 (CAKI-1) was > 200 µM, the IC50 (DLD-1) was 170 µM and the Activity (Escherichia coli) was 51000 nmol/h. The IC50 (NCI-H23 [1]) was 1 µM, the IC50 (PC-3) was 67 µM and the “growth inhibition (GI)” value (NCI-H23 [2]) was “inactive”. For the same compound, the “growth inhibition (GI)” value (NCI-H23 [3]) was “inactive”, the IC50 (ZR-75-1) was 23 µM and the Activity (Mus musculus [4]) was “Toxic”. For the same compound, the IC50 (SNB-7) was 33 µM, the IC50 (LOX IMVI) was > 200 µM and the IC50 (CCRF-CEM) was 1 µM.
`OC[C@H]1O[C@@H](n2cnc3c(C4CCC4)ncnc32)[C@H](O)[C@@H]1O` was tested, and the Activity (Escherichia coli) was 63000 nmol/h and the IC50 (CCRF-CEM) was 7 µM.
Work on `OC[C@H]1O[C@@H](n2cnc3c(-c4ccccc4)ncnc32)[C@H](O)[C@@H]1O` yielded an IC50 (CAKI-1) of 31 µM, an IC50 (DLD-1) of 6 µM and an Activity (Escherichia coli) of 21000 nmol/h. For the same compound, the IC50 (NCI-H23 [1]) was 1.2 µM, the IC50 (PC-3) was 1.2 µM and the IC50 (ZR-75-1) was 1.2 µM. The IC50 (SNB-7) was 31 µM, the IC50 (LOX IMVI) was 6.2 µM and the IC50 (CCRF-CEM) was 0.62 µM.
Compound `OC[C@H]1O[C@@H](n2cnc3c(C4CCCC4)ncnc32)[C@H](O)[C@@H]1O` has an Activity (Escherichia coli) of 42000 nmol/h and an IC50 (CCRF-CEM) of 16 µM.
`CCCCc1ncnc2c1ncn2[C@@H]1O[C@H](CO)[C@@H](O)[C@H]1O` showed an Activity (Escherichia coli) of 86000 nmol/h and an IC50 (CCRF-CEM) of 49 µM.
Compound `CCCc1ncnc2c1ncn2[C@@H]1O[C@H](CO)[C@@H](O)[C@H]1O` has an Activity (Escherichia coli) of 72000 nmol/h and an IC50 (CCRF-CEM) of 6.8 µM.
Compound `OC[C@H]1O[C@@H](n2cnc3c(-c4cccs4)ncnc32)[C@H](O)[C@@H]1O` has an IC50 (CAKI-1) of 30 µM, an IC50 (DLD-1) of 0.9 µM and an Activity (Escherichia coli) of 9900 nmol/h. The Activity (Mus musculus [5]) was 14%, the IC50 (NCI-H23 [1]) was 0.6 µM and the IC50 (PC-3) was 0.9 µM. For the same compound, the “growth inhibition (GI)” value (NCI-H23 [2]) was “inactive”, the “growth inhibition (GI)” value (NCI-H23 [3]) was “inactive” and the IC50 (ZR-75-1) was 0.3 µM. The IC50 (SNB-7) was 10 µM, the IC50 (LOX IMVI) was 0.3 µM and the IC50 (CCRF-CEM) was 0.09 µM.
With `Cc1ncnc2c1ncn2[C@@H]1O[C@H](CO)[C@@H](O)[C@H]1O` the Activity (Escherichia coli) was 84000 nmol/h and the IC50 (CCRF-CEM) was 0.02 µM.
For `Cc1ncnc2c1ncn2[C@@H]1O[C@H](CO)[C@@H](O)[C@@H]1O`, the Activity (Escherichia coli) was 14 nmol/h and the IC50 (CCRF-CEM) was > 130 µM.
`CCc1ncnc2c1ncn2[C@@H]1O[C@H](CO)[C@@H](O)[C@H]1O` was tested, and the Activity (Escherichia coli) was 69000 nmol/h and the IC50 (CCRF-CEM) was 0.72 µM.
`Nc1nc(F)nc2c1ncn2[C@@H]1O[C@H](CO)[C@@H](O)[C@@H]1O` gave an Activity (Escherichia coli) of 1300 nmol/h.
`Nc1ncnc2c1ncn2[C@@H]1O[C@H](CO)[C@@H](O)[C@H]1O` showed an Activity (Escherichia coli) of 398000 nmol/h.
